# Bioassay records as filed in PubChem BioAssay.
# PLCg1 inh: PLC-gamma1 enzyme inhibitors, primary screen, biochemical, fluorescence, purified enzyme; fluorogenic substrate; inhibition, % at 12.2 µM; hit rate 0.84% among 370,000; AID 720700, 2013; in the data active = inhibition above about 9.5%
# PLC-beta3 inh: human PLC-beta3 inhibitors, primary screen, biochemical, fluorescence | 1-phosphatidylinositol 4,5-bisphosphate phosphodiesterase beta-3 (Homo sapiens), Q01970 | Purified PLC-beta3, fluorogenic substrate | inhibition, % at 12.2 µM | hit rate 0.18% among 370,000 | AID 720704, 2013; in the data active = inhibition above about 11%
# Rpn11 block: Rpn11 (PSMD14) deubiquitinase inhibitors, primary screen, biochemical, fluorescence polarization, uHTS; 26S proteasome non-ATPase regulatory subunit 14 (Homo sapiens), O00487; human 26S proteasome, Ub4-pepOG fluorescence polarization; 20S core pre-blocked with epoxomicin; inhibition, % at 20 µM; hit rate 0.59% among 360,000; AID 588493, 2011;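 active = inhibition at 20 µM, scaled to each plate's controls, above about 33%, limit read from the data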
# UCH37 DUB inh: inhibitors of human UCH37 deubiquitinase, primary screen, biochemical, Ub-AMC cleavage, fluorescence | Ubiquitin carboxyl-terminal hydrolase isozyme L5 (Homo sapiens), Q9Y5K5 | purified proteasome/UCH37 | inhibition, % (test concentration not listed) | hit rate 0.33% among 330,000;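 active = mean inhibition over replicate wells above about 20%, limit read from the data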
#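 assay system = human UCH37 enzyme supplied as purified proteasome complex | amount = proteasome at 0.15 nM in the dispensed enzyme solution | schedule = 30 min compound-proteasome preincubation then 25 min substrate reaction, room temperature | measured by = fluorescence, ex 355 nm, em 460 nm | benchmarks = no-proteasome wells (full inhibition) and compound-free wells (no inhibition)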
# Hits are given with their value; 0 = inactive; - = no result shown; + = active, no number. Most compounds without a hit are left out; they make up all but 1.7% or so of the library.
SMILES,PLCg1 inh,PLC-beta3 inh,Rpn11 block,UCH37 DUB inh
CS(=O)(=O)Oc1ccc(Br)c2cccnc12,0,0,0,0
CCCNC(=O)C(Cc1cccc(Cl)c1)NC(=O)c1ccc(C#N)cc1 (stereo not drawn),0,0,0,27
O=C(O)CN1C(=O)/C(=C\c2cc(Br)ccc2OCc2ccccc2F)SC1=S,0,0,0,24
O=C(NCC1CCCO1)C(=O)NN=Cc1ccc(O)c(Cl)c1 (stereo not drawn),-,-,-,0
CC(=O)c1ccc(NC(=O)c2cccc(N3C(=O)c4ccccc4C3=O)c2)cc1,-,-,58.8,0
COc1ccc(OC)c(-c2cc(C(=O)NN=C(C)c3cccnc3)c3ccccc3n2)c1,-,-,-,0
CCOC(=O)c1sc2nc3c(SCC(=O)O)cc(C(=O)c4cc(F)ccc4O)cn3c(=O)c2c1C,0,0,58,0
COc1cc(S(=O)(=O)N2CCOCC2)ccc1NC(=O)CSc1nnc(N)s1,0,0,0,30
CCC1(CC)Nc2ccccc2C(=O)N1c1ccc(OC)cc1,0,0,0,0
CC1(C)N=C(N)N=C(N)N1c1ccc(CCCCc2ccccc2)cc1,11,0,0,-
CC(C)C[C@H](NC(=O)c1[nH]cnc1C(=O)N[C@@H](C)C(=O)OC(C)(C)C)C(=O)OCc1ccccc1,0,0,0,0
Cc1nnc(NC(=O)c2cccc(S(=O)(=O)N3CCc4ccccc43)c2)s1,0,0,0,27.5
Cc1sc2nc(CSCC(=O)N(CCC#N)c3ccccc3)[nH]c(=O)c2c1C,0,0,42,0
C[C@H](CO)N1C[C@H](C)[C@@H](CN(C)CC2CC2)Oc2c(NS(=O)(=O)c3ccccc3)cccc2C1=O,0,0,0,0
CN(C)c1ccc(/C=C(/NC(=O)c2ccccc2)C(=O)NN=Cc2ccc([N+](=O)[O-])c(O)c2)cc1,-,-,-,20
O=C(NN=Cc1ccco1)C1CC(=O)N(c2ccccc2)C1 (stereo not drawn),-,-,-,0
CCc1sc(N(C(=O)Cc2ccccc2)c2ccc(F)cc2)nc1-c1ccccc1,0,0,0,24
COC(=O)c1ccc(Oc2nc(NC(C)C)nc(N(C)C)n2)cc1,0,14.7,0,0
O=[N+]([O-])c1cc(Cl)c(O)c2ncccc12,0,0,0,24.7
O=C(CN1CCN(c2ccc(F)cc2)CC1)Nc1ccccc1Br,17,0,0,0
CC(=NO)C1(C)N(O)C(C)(C)C(c2ccc(Br)cc2)=[N+]1[O-] (stereo not drawn),-,-,-,0
C=CCn1c2ccccc2c2nnc(SCC(=O)OC)nc21,0,0,0,-
CC(=O)Nc1ccc(NC(=O)c2ccco2)cc1,0,0,0,0
CCOC(=O)c1c2ccccc2[n+]([O-])n1[C@@H](C)C(N)=O,0,0,0,32
Cc1ccc(S(=O)(=O)NN=Cc2ccc(OCC(=O)NC(C)C)cc2)cc1,-,-,-,28.0
SMILES,PLCg1 inh,PLC-beta3 inh,Rpn11 block,UCH37 DUB inh
COc1ccc(OC)c(CN2CCN(C(=O)c3cccc4ccccc34)CC2)c1,13,0,0,0
COc1ccc(CNc2ccc3cn[nH]c3c2)c(OC)c1OC,0,0,0,21.7
O=C(O)c1ccccc1C(=O)Nc1cc(C(F)(F)F)ccc1N1CCCC1,10,0,0,0
c1ccc(C2=NOC(c3nnc(-c4ccccc4)o3)C2)cc1 (stereo not drawn),0,0,0,33
Cc1cc(C)c(C)c(OCC(=O)NCC2CCCO2)c1 (stereo not drawn),12.1,0,0,0
Cn1nnnc1Sc1ncnc2scc(-c3ccc(F)cc3)c12,0,0,49,0
CC(=O)Nc1sc(NN=Cc2ccco2)nc1-c1cccs1,-,-,-,0
COc1ccc(C=NNC(=O)c2cccnc2)cc1CN1CCOCC1,-,-,-,0
Cn1cccc1C=NN1CCN(Cc2ccccc2Cl)CC1,-,-,-,0
CCN1/C(=C/c2ccc3cc(C)ccc3[n+]2C)Sc2ccc3sccc3c21,0,0,108,0
O=C(NC(=S)NC1CCS(=O)(=O)C1)c1ccccc1 (stereo not drawn),0,0,0,0
O=C(Nc1ccc(Oc2ccccc2)cc1)c1csc([C@@H]2O[C@H](CO)[C@H](O)[C@H](O)[C@H]2O)n1,9.7,0,0,-
COc1cc(C=Nn2c(SC)nnc(C(C)(C)C)c2=O)ccc1O,-,-,-,34.8
CC12CCC(C(=O)Nc3ccccc3)(CC1=NO)C2(C)C (stereo not drawn),-,-,-,0
CCN(CC)c1nc(N)c2c(N)n(-c3ccccc3C)c(=S)c(C#N)c2c1C#N,0,0,-,21
CC(=O)c1ccc(NC(=O)c2ccc(NC(=O)c3ccco3)cc2)cc1,-,-,+,0
COc1ccc(OCC(=O)NN=C2CCCc3ccccc32)cc1,-,-,-,0
COC(=O)c1ccc(C=NNC(=O)C(=O)NCC2CCCO2)cc1 (stereo not drawn),-,-,-,0
Cc1ccc(S(=O)(=O)N2CCOC2CNC(=O)C(=O)NCCc2c[nH]c3ccccc23)cc1 (stereo not drawn),0,0,0,29.0
COc1cccc(C(c2nnnn2-c2c(C)cccc2C)N2CCN(C/C=C/c3ccccc3)CC2)c1OC (stereo not drawn),0,0,0,-
Cc1cc(/C=C(\C#N)C(=O)O)c(C)n1C1CC1,0,0,0,20.7
O=C(NN=Cc1ccc(F)cc1)c1ccc(-n2cnnn2)cc1,-,-,-,0
Cc1ccccc1OCCn1cc(/C=C(\C#N)C(=O)NCc2ccco2)c2ccccc21,0,0,0,0
O=c1c(=Cc2cc([N+](=O)[O-])cc([N+](=O)[O-])c2O)sc2nc3ccccc3n12,-,-,-,27
O=C(O)c1ccc(C=NNC(=O)c2ccc(F)cc2)cc1,-,-,-,0
SMILES,PLCg1 inh,PLC-beta3 inh,Rpn11 block,UCH37 DUB inh
CCOC(=O)/C(C#N)=C\c1ccco1,0,0,0,0
Cc1cc(=O)n2[nH]c(SCc3ccccc3)nc2n1,0,0,0,0
Cc1cccc(C)c1-n1nnnc1C(c1ccccc1OC(F)(F)F)N1CCN(C/C=C/c2ccccc2)CC1 (stereo not drawn),12.1,0,0,-
O=C1NC(=S)S/C1=C\c1ccc(SCc2ccco2)o1,-,-,182,-
COc1ccc(C=NNC(=O)C(C)n2nnc3ccccc32)cc1OC (stereo not drawn),-,-,-,0
O=C(CCCCn1c(=O)[nH]c2ccccc2c1=O)N1CCN(c2cccc(C(F)(F)F)c2)CC1,0,0,0,0
Cn1c(O)c(C=Nc2ccc(N3CCOCC3)cc2)c(=O)n(C)c1=S,0,0,0,34
Oc1c(CN2CCc3ccccc3C2)cc(Cl)c2cccnc12,-,-,38.8,0
Cn1nnnc1Sc1ncnc2scc(-c3ccc(Br)cc3)c12,0,0,0,0
C[C@H](CO)N1C[C@H](C)[C@@H](CN(C)CC2CCCCC2)Oc2c(NS(=O)(=O)c3ccccc3)cccc2C1=O,0,11.2,0,0
CC(=O)OCCn1c(=O)c2cc3c(=O)n(CCOC(C)=O)c(=O)c3cc2c1=O,9.9,0,0,0
O=C(NN=C/C=C\c1ccc([N+](=O)[O-])cc1)c1cccnc1,-,-,-,0
